Consider four molecules from ChEMBL document CHEMBL3593164, “Rational Design and Synthesis of Thioridazine Analogues as Enhancers of the Antituberculosis Therapy” (J Med Chem, 2015).

A word on the MIC: it is the lowest concentration found to suppress growth.

The structures appear in SMILES notation. A value given as a limit tells only on which side of the number the result lay.

Experiment [1] relates to Mycobacterium tuberculosis. Description: Inhibition of multidrug resistance efflux pump in Mycobacterium tuberculosis H37Rv assessed as amikacin MIC at 2 ug/ml after 7 days by two-dimensional broth microdilution checkerboard assay. The following applies: 168 h.
In experiment [2] the test system is Mycobacterium tuberculosis. As to the kind of experiment: Inhibition of multidrug resistance efflux pump in Mycobacterium tuberculosis H37Rv assessed as reduction in amikacin MIC at 32 ug/ml after 7 days by two-dimensional broth microdilution checkerboard assay. The essentials: (§1)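 M. tuberculosis H37Rv two-dimensional broth microdilution checkerboard. MICs of INH, RIF, AMK, OFX or EtBr were determined without and with graded sub-inhibitory compound concentrations, starting at ½ MIC. Where MIC was undeterminable, the highest concentration still permitting growth was taken as ½ MIC. FIC = MIC of antibacterial in combination / MIC alone. FIC ≤0.25 was scored as synergism and ≥2 as antagonism.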
A general note: In broth dilution the organism is exposed to a series of concentrations in liquid medium.

The test system of experiment [3] is Mycobacterium tuberculosis. As to the kind of experiment: Inhibition of multidrug resistance efflux pump in Mycobacterium tuberculosis H37Rv assessed as ethidium bromide MIC at 1 ug/ml after 7 days by two-dimensional broth microdilution checkerboard assay. The following applies: 168 h. In a few lines: as §1
The test system of experiment [4] is Mycobacterium tuberculosis. Description: Inhibition of multidrug resistance efflux pump in Mycobacterium tuberculosis H37Rv assessed as reduction in isoniazid MIC at 64 ug/ml after 7 days by two-dimensional broth microdilution checkerboard assay. The essentials: as §1
In experiment [5] the test system is Mycobacterium tuberculosis. As to the kind of experiment: Inhibition of multidrug resistance efflux pump in Mycobacterium tuberculosis H37Rv assessed as reduction in ethidium bromide MIC at 32 ug/ml after 7 days by two-dimensional broth microdilution checkerboard assay. In a few lines:
as §1

Experiment [6] relates to Mycobacterium tuberculosis. Description: Inhibition of multidrug resistance efflux pump in Mycobacterium tuberculosis H37Rv assessed as isoniazid MIC at 2 ug/ml after 7 days by two-dimensional broth microdilution checkerboard assay. To be noted: 168 h.
For experiment [7], the system named is Mycobacterium tuberculosis. As to the kind of experiment: Inhibition of multidrug resistance efflux pump in Mycobacterium tuberculosis H37Rv assessed as ofloxacin MIC at 2 ug/ml after 7 days by two-dimensional broth microdilution checkerboard assay. To be noted: 168 h.
In experiment [8] the test system is Mycobacterium tuberculosis. Description: Inhibition of multidrug resistance efflux pump in Mycobacterium tuberculosis H37Rv assessed as reduction in rifampin MIC at 4 ug/ml after 7 days by two-dimensional broth microdilution checkerboard assay. In a few lines: as §1
Experiment [9] has as its system Mycobacterium tuberculosis. As to the kind of experiment: Inhibition of multidrug resistance efflux pump in Mycobacterium tuberculosis H37Rv assessed as reduction in isoniazid MIC at 128 ug/ml after 7 days by two-dimensional broth microdilution checkerboard assay.
Experiment [10] concerns Mycobacterium tuberculosis. Description: Inhibition of multidrug resistance efflux pump in Mycobacterium tuberculosis H37Rv assessed as reduction in amikacin MIC at 128 ug/ml after 7 days by two-dimensional broth microdilution checkerboard assay.
Experiment [11] concerns Mycobacterium tuberculosis. Description: Inhibition of multidrug resistance efflux pump in Mycobacterium tuberculosis H37Rv assessed as reduction in ofloxacin MIC at 128 ug/ml after 7 days by two-dimensional broth microdilution checkerboard assay.
The test system of experiment [12] is Mycobacterium tuberculosis. As to the kind of experiment: Inhibition of multidrug resistance efflux pump in Mycobacterium tuberculosis H37Rv assessed as reduction in amikacin MIC at 7.5 ug/ml after 7 days by two-dimensional broth microdilution checkerboard assay. The essentials: as §1
Experiment [13] relates to Mycobacterium tuberculosis. Description: Inhibition of multidrug resistance efflux pump in Mycobacterium tuberculosis H37Rv assessed as amikacin MIC at 0.23 ug/ml after 7 days by two-dimensional broth microdilution checkerboard assay. The following applies: 168 h. The essentials:
(§2)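 M. tuberculosis H37Rv ATCC27294. MICs of INH, RIF, AMK, OFX and EtBr were determined alone and with sub-inhibitory concentrations of test compound by two-dimensional broth microdilution checkerboard. Where a compound's MIC was not determinable, the highest concentration still allowing growth was taken as ½ MIC. FIC = MIC in combination / MIC alone. FIC ≤0.25 was scored as synergism and ≥2 as antagonism.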

The subject of experiment [14] is Mycobacterium tuberculosis. As to the kind of experiment: Inhibition of multidrug resistance efflux pump in Mycobacterium tuberculosis H37Rv assessed as isoniazid MIC at 0.23 ug/ml after 7 days by two-dimensional broth microdilution checkerboard assay. The following applies: 168 h. In a few lines: as §2
Experiment [15] has as its system Mycobacterium tuberculosis. As to the kind of experiment: Inhibition of multidrug resistance efflux pump in Mycobacterium tuberculosis H37Rv assessed as reduction in ethidium bromide MIC at 3.75 ug/ml after 7 days by two-dimensional broth microdilution checkerboard assay. The essentials: as §1
Experiment [16] deals with Mycobacterium tuberculosis. As to the kind of experiment: Inhibition of multidrug resistance efflux pump in Mycobacterium tuberculosis H37Rv assessed as ofloxacin MIC at 0.23 ug/ml after 7 days by two-dimensional broth microdilution checkerboard assay. The following applies: 168 h. The essentials: as §2
The test system of experiment [17] is Mycobacterium tuberculosis. Description: Inhibition of multidrug resistance efflux pump in Mycobacterium tuberculosis H37Rv assessed as rifampin MIC at 0.23 ug/ml after 7 days by two-dimensional broth microdilution checkerboard assay. To be noted: 168 h. The essentials:
as §2

Experiment [18] deals with Mycobacterium tuberculosis. As to the kind of experiment: Inhibition of multidrug resistance efflux pump in Mycobacterium tuberculosis H37Rv assessed as reduction in ofloxacin MIC at 7.5 ug/ml after 7 days by two-dimensional broth microdilution checkerboard assay. The essentials: as §1
In experiment [19] the test system is Mycobacterium tuberculosis. Description: Inhibition of multidrug resistance efflux pump in Mycobacterium tuberculosis H37Rv assessed as rifampin MIC at 7.5 ug/ml after 7 days by two-dimensional broth microdilution checkerboard assay. To be noted: 168 h. The essentials: as §1
In experiment [20] the test system is Mycobacterium tuberculosis. Description: Inhibition of multidrug resistance efflux pump in Mycobacterium tuberculosis H37Rv assessed as ethidium bromide MIC at 3.75 ug/ml after 7 days by two-dimensional broth microdilution checkerboard assay. The following applies: 168 h. The essentials:
as §2

In experiment [21] the test system is Mycobacterium tuberculosis. Description: Inhibition of multidrug resistance efflux pump in Mycobacterium tuberculosis H37Rv assessed as rifampin MIC at 0.94 ug/ml after 7 days by two-dimensional broth microdilution checkerboard assay. To be noted: 168 h. In a few lines: as §2
Experiment [22] concerns Mycobacterium tuberculosis. As to the kind of experiment: Inhibition of multidrug resistance efflux pump in Mycobacterium tuberculosis H37Rv assessed as amikacin MIC at 0.12 ug/ml after 7 days by two-dimensional broth microdilution checkerboard assay. The following applies: 168 h. In a few lines:
as §2

Experiment [23] concerns Mycobacterium tuberculosis. As to the kind of experiment: Inhibition of multidrug resistance efflux pump in Mycobacterium tuberculosis H37Rv assessed as ofloxacin MIC at 0.12 ug/ml after 7 days by two-dimensional broth microdilution checkerboard assay. To be noted: 168 h. The essentials: as §2
Experiment [24] has as its system Mycobacterium tuberculosis. Description: Inhibition of multidrug resistance efflux pump in Mycobacterium tuberculosis H37Rv assessed as ofloxacin MIC at 0.94 ug/ml after 7 days by two-dimensional broth microdilution checkerboard assay. To be noted: 168 h. The essentials:
as §2

The subject of experiment [25] is Mycobacterium tuberculosis. As to the kind of experiment: Inhibition of multidrug resistance efflux pump in Mycobacterium tuberculosis H37Rv assessed as rifampin MIC at 3.75 ug/ml after 7 days by two-dimensional broth microdilution checkerboard assay. To be noted: 168 h. The essentials:
as §2

Experiment [26] deals with Mycobacterium tuberculosis. Description: Inhibition of multidrug resistance efflux pump in Mycobacterium tuberculosis H37Rv assessed as rifampin MIC at 0.47 ug/ml after 7 days by two-dimensional broth microdilution checkerboard assay. The following applies: 168 h. In a few lines:
as §2

Experiment [27] has as its system Mycobacterium tuberculosis. Description: Inhibition of multidrug resistance efflux pump in Mycobacterium tuberculosis H37Rv assessed as isoniazid MIC at 1.88 ug/ml after 7 days by two-dimensional broth microdilution checkerboard assay. The following applies: 168 h. In a few lines: as §2
Experiment [28] relates to Mycobacterium tuberculosis. As to the kind of experiment: Inhibition of multidrug resistance efflux pump in Mycobacterium tuberculosis H37Rv assessed as isoniazid MIC at 0.12 ug/ml after 7 days by two-dimensional broth microdilution checkerboard assay. To be noted: 168 h. In a few lines:
as §2

Experiment [29] has as its system Mycobacterium tuberculosis. As to the kind of experiment: Inhibition of multidrug resistance efflux pump in Mycobacterium tuberculosis H37Rv assessed as ethidium bromide MIC at 7.5 ug/ml after 7 days by two-dimensional broth microdilution checkerboard assay. The following applies: 168 h. In a few lines: as §1
Experiment [30] has as its system Mycobacterium tuberculosis. As to the kind of experiment: Inhibition of multidrug resistance efflux pump in Mycobacterium tuberculosis H37Rv assessed as ethidium bromide MIC at 1.88 ug/ml after 7 days by two-dimensional broth microdilution checkerboard assay. The following applies: 168 h. In a few lines: as §2
Experiment [31] has as its system Mycobacterium tuberculosis. As to the kind of experiment: Inhibition of multidrug resistance efflux pump in Mycobacterium tuberculosis H37Rv assessed as isoniazid MIC at 0.94 ug/ml after 7 days by two-dimensional broth microdilution checkerboard assay. The following applies: 168 h. The essentials: as §2

For `CN1CCCCC1CCn1c2ccccc2c2ccccc21` (racemic), the MIC was determined as 1 µg/mL in [1], 12.5 µg/mL in [3], 0.1 µg/mL in experiment [6] and 1 µg/mL in [7]. Moreover, the results for the “fold change (FC)” value in [2], in experiment [4] and in [5] were 4, more than 128 and 4, respectively.
Turning to `COc1ccc(N(CCC2CCCCN2C)C(C)C)cc1OC` (racemic), in [8], the “fold change (FC)” value is 4.
As for `CN1CCCCC1CCn1ccc2ccc(Br)cc21` (racemic), the “fold change (FC)” value is more than 164 in experiment [9], more than 128 in experiment [10] and more than 128 in [11].
Regarding `CSc1ccc2c(c1)N(CCC1CCCCN1C)c1ccccc1S2` (stereo unspecified) [THIORIDAZINE], the “fold change (FC)” value was more than 128 in [12], 4 in [15] and more than 128 in [18]. For the same molecule, the MIC is 1 µg/mL in experiment [13]; 0.1 µg/mL in experiment [14]; 1 µg/mL in experiment [16]; 1 µg/mL in experiment [17]; less than 0.0156 µg/mL in experiment [19]; 3.12 µg/mL in experiment [20]. For the same molecule, the MIC in experiment [21], in experiment [22], in experiment [23], in experiment [24], in experiment [25] and in experiment [26] was 1 µg/mL in each case. Besides, the MIC in [27] is 0.1 µg/mL; in experiment [28], 0.1 µg/mL; in experiment [29], less than 0.195 µg/mL; in [30] it was 6.25 µg/mL; in [31] it was 0.1 µg/mL.
